Laboratory results published in ChEMBL document CHEMBL3576784, “Azolylthioacetamide: A Highly Promising Scaffold for the Development of Metallo-β-lactamase Inhibitors” (ACS Med Chem Lett, 2015).

Substrate: C[C@@H](O)[C@H]1C(=O)N2C(C(=O)O)=C(SCCNC=N)C[C@H]12
Test: Activity of Aeromonas veronii metallo-beta-lactamase ImiS
In short: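 Purified enzyme; initial rates of imipenem hydrolysis followed by UV spectrophotometry (262 or 300 nm) in 50 mM Tris pH 7.0, 25 °C. Substrate 24–140 μM, inhibitor 0–10 μM. Rates in triplicate and averaged. Inhibition mode from Lineweaver–Burk plots. Ki from fits of initial velocity vs substrate concentration at each inhibitor level.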

B1: Beta-lactamase (Aeromonas veronii), O31272 (protein)
chain: MMKGWIKCGLAGAVVLMASFWGGSVRAAGMSLTQQVSGPVYVVEDNYYVQENSMVYFGAKGVTVVGATWTPDTARELHKLIKRVSRKPVLEVINTNYHTDRAGGNAYWKSIGAKVISTRQTRDLMKSDWAEIVAFTRKGLPEYPDLPLVLPNVVHEGDFTLQEGKLRAFYLGPAHSPDGIFVYFPDQQVLYGNCILKEKLGNLSFADVKAYPQTLERLKAMKLPIKTVVGGHDSPLHGPELIDHYEALIKAASQS
With B1 as the protein, how does the Km read?
The Km was 99 µM.

What about the kcat of the same protein?
Its kcat is 255 s⁻¹.
